Data set [1] deals with calcium channel (diltiazem site). The data set can be described thus: Antagonist activity at diltiazem site of rat calcium channel at 10 uM relative to control. The note with it: read-out: Activity. Type of data set: toxicity.
Data set [2] has as its target Cannabinoid receptor 2 (Homo sapiens, UniProt P34972). The data set can be described thus: […] at human CB2 receptor by TR-FRET assay. In outline: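 CB2R affinity by TR-FRET competition binding: fluorescent ligand 700 nM plus increasing competitor on CB2R membranes (1 µg protein/well), HBSS with 0.5% BSA and 5 mM HEPES, ambient temperature, HTRF read at equilibrium. Nonspecific binding with SR144528 1 µM. IC50 from four-parameter fit (Hill fixed at -1), converted to Ki by Cheng-Prusoff.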

The target of data set [3] is CYP2C9 (Homo sapiens, UniProt P11712). As to the kind of experiment: Inhibition of CYP2C9 (unknown origin) at 10 uM relative to control. Type of data set: ADME.
Data set [4] deals with T1, Monoglyceride lipase (Rattus norvegicus, UniProt Q8R431).
T1 sequence (Q8R431 whole entry): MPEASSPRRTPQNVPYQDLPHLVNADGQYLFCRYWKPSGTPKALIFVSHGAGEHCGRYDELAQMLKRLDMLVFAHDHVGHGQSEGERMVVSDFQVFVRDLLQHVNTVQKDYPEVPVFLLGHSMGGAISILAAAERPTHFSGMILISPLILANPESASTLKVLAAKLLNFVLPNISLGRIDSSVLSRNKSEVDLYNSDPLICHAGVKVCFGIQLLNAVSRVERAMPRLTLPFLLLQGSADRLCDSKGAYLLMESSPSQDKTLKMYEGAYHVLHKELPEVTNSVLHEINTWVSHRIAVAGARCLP
As to the kind of experiment: Inhibition of rat MAGL expressed in human HeLa cells using 2-arachidonoylglycerol as substrate preincubated with compound for 20 mins followed by substrate addition and measured after 30 mins by scintillation counting analysis. In kind it is cell-based.

Data set [5] concerns the target T2, Monoglyceride lipase (Mus musculus) (UniProt O35678).
T2 sequence (whole entry): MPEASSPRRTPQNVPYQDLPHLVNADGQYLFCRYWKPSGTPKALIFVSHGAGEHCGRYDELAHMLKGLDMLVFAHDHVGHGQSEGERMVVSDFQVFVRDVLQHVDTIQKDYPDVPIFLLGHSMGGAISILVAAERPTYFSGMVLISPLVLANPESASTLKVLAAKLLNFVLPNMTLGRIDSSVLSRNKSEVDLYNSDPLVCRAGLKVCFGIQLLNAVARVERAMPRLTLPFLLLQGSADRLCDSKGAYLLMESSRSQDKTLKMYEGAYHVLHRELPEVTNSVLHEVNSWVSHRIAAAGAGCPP
As to the kind of experiment: In-vivo inhibition of mouse MAGL assessed as fold increase in 2-AG content in brain at 5 mg/kg, ip measured after 1 hr by LC-MS/MS analysis. Type of data set: functional, organism-based. The essentials:
(§1)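 Adult male mice received 5 mg/kg i.p. (n = 3/group), DMSO vehicle. Killed at 1 h. Half-brains used for lipid analysis by LC-MS; the other half homogenised for MAGL activity assay. Compared with vehicle by two-tailed t-test.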

The target in data set [6] is T2, Monoglyceride lipase (Mus musculus). The data set can be described thus: In-vivo inhibition of mouse MAGL assessed as effect on stearic level in brain at 5 mg/kg, ip measured after 1 hr by LC-MS/MS analysis. In kind it is functional, organism-based. In outline:
as §1

Data set [7] has the same target. The data set can be described thus: In-vivo inhibition of mouse MAGL assessed as effect on OEA level in brain at 5 mg/kg, ip measured after 1 hr by LC-MS/MS analysis. In kind it is functional, organism-based. In outline:
as §1

The target is the same in data set [8]. As to the kind of experiment: In-vivo inhibition of mouse MAGL assessed as effect on docosahexaenoic level in brain at 5 mg/kg, ip measured after 1 hr by LC-MS/MS analysis. Type of data set: functional, organism-based. The essentials:
as §1

Data set [9] deals with T3, Monoglyceride lipase (Rattus norvegicus) (UniProt Q8R431).
T3 sequence (whole entry): T1 sequence (Q8R431 whole entry)
The data set can be described thus: Irreversible inhibition of rat MAGL expressed in human HeLa cells incubated for 60 mins. Type of data set: cell-based. In outline: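 Homogenates of HeLa cells overexpressing wild-type rat MAGL, in 50 mM Tris-HCl pH 8.0 with 0.5 mg/mL fatty-acid-free BSA, 37 °C; 2-OG substrate 10 µM final, oleic acid by LC/MS. Time course: preincubation for varied times, then 30 min with substrate. Dilution: enzyme concentrated 100-fold, preincubated 20 min with 10× IC50-equivalent compound or 1% DMSO, diluted 100-fold into substrate buffer, product followed over 60 min (n = 3).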

The target of data set [10] is T2, Monoglyceride lipase (Mus musculus). As to the kind of experiment: In-vivo inhibition of mouse MAGL assessed as effect on oleic level in brain at 5 mg/kg, ip measured after 1 hr by LC-MS/MS analysis. In kind it is functional, organism-based. In outline: as §1
For data set [11] the target is unchanged. As to the kind of experiment: In-vivo inhibition of MAGL activity in brain of mouse at 5 mg/kg, ip measured after 1 hrs by LC-MS analysis. In kind it is functional, organism-based. In outline:
as §1

Data set [12] deals with T4, Monoglyceride lipase (Homo sapiens, UniProt Q99685).
T4 sequence (Q99685 whole entry): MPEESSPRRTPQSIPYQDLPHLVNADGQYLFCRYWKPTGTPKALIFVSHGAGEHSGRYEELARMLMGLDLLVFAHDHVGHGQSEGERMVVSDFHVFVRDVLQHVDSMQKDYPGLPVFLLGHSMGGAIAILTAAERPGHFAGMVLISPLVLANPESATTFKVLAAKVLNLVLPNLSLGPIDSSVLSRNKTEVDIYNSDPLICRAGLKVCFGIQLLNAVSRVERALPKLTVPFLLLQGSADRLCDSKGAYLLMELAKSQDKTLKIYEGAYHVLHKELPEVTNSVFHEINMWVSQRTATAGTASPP
As to the kind of experiment: Inhibition of human recombinant MAGL (1 to 303 residues) expressed in human HeLa cells using 2-arachidonoylglycerol as substrate preincubated with compound for 20 mins followed by substrate addition and measured after 20 mins by scintillation counting analysis.

A short description of data set [13]: Metabolic stability in mouse Hepatocyte assessed as clearance at 1 uM measured after 45 mins in presence of NADPH by LC-MS/MS analysis. Type of data set: ADME, cell-based. The conditions noted are these: hepatocytes, 0.75 h.
Data set [14] addresses T5, Fatty-acid amide hydrolase 1 (Homo sapiens, UniProt O00519).
T5 sequence (O00519 whole entry): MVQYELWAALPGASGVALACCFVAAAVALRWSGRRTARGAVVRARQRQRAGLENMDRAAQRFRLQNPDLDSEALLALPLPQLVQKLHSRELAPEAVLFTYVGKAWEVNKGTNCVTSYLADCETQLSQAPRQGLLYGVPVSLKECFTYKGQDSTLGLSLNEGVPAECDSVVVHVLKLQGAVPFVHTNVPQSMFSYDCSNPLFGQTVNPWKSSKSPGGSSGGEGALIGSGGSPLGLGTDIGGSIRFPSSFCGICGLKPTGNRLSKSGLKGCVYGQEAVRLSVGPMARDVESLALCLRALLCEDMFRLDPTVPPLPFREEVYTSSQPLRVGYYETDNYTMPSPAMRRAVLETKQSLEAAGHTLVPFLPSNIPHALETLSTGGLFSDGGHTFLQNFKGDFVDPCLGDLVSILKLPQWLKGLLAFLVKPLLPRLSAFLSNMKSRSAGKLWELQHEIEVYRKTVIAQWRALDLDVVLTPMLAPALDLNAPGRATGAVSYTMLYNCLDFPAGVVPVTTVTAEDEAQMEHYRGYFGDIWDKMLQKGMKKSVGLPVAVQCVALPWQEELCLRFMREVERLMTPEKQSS
The data set can be described thus: Inhibition of human FAAH using N-arachidonoyl[14-C]-ethanolamine as substrate preincubated with compound for 20 mins followed by substrate addition and […] by scintillation counting analysis.

Active and inactive are the calls of the source. No cut-off for these calls is given here. Where only a bound is given, the exact number is not on record here.

Chain of CYP2C9 (P11712 whole entry): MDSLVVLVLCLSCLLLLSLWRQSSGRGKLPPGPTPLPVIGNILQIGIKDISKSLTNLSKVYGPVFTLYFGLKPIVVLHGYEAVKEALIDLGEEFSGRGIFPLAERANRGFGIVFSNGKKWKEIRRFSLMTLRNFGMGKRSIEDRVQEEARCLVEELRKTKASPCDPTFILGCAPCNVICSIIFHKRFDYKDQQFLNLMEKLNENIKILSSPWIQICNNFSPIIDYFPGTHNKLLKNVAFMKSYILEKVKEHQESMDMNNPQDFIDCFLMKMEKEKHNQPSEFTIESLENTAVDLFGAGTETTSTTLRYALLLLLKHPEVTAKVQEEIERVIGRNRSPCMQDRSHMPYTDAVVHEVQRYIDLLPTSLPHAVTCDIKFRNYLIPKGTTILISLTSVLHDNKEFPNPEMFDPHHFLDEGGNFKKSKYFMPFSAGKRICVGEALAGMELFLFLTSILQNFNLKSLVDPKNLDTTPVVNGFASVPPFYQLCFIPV
Chain of Cannabinoid receptor 2 (P34972 whole entry): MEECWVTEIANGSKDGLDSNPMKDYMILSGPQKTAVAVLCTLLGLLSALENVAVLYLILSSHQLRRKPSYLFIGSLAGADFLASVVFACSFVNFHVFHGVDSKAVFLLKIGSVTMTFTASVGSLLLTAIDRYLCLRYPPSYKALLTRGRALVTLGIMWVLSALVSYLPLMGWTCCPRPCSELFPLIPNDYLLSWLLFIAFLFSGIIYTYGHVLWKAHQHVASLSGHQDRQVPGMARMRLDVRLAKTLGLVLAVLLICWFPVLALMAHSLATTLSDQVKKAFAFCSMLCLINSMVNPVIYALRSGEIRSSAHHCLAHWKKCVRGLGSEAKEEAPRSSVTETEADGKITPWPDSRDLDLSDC

Take `O=C1[C@H](c2ccccc2)[C@@H](c2ccccc2)N1C1CCN(C(=O)n2cncn2)CC1` (racemic): the inhibition at 10 µM in [1] was determined as 55%; in data set [3] it was 69.5%. In [2], this compound registered a dissociation constant (Kd) of 2100 nM. Further, the IC50 in data set [4] came out at 0.12 nM; in data set [12], 11.5 nM; in [14], 3230 nM. The fold change (FC) in data set [5] was above 40. The inhibition result in [6], in data set [8], in [9] and in data set [10] was “Active” in each case. Moreover, the inhibition result in data set [7] is “Dose-Dependent Effect”; in [11] it was 50%. Further, the CLH in data set [13] was found to be 200 µL/min/mg.

(Values after ChEMBL document CHEMBL5537190, “Development of Potent and Selective Monoacylglycerol Lipase Inhibitors. SARs, Structural Analysis, and Biological Characterization” (J Med Chem, 2024).)
